Laboratory results as given in ChEMBL document CHEMBL4610063, “Mangiferin: A promising natural xanthone from Mangifera indica for the control of acyclovir - resistant herpes simplex virus 1 infection” (Bioorg Med Chem, 2020).
The source made the active and inactive calls. No cut-off for these calls is given here.

How the values were obtained:
Format in all cases: functional, organism-based
Human alphaherpesvirus 1 [1] = experiment: Antiviral activity against ACV-resistant Herpes simplex virus 1 AR-29 infected in male Balb/c mouse assessed as reduction in zosteriform lesion at 50 mg/g applied topically as cream formulation 5 times a day at 3 hrs interval for 10 days measured on day 5 post infection
Procedure, shortened: (§1)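 Balb/c mice, 5 weeks old, six per group. Right mid-flank depilated under i.p. anaesthesia, needle-scarified 24 h later and inoculated with 70 μL HSV-1 AR-29 (10^5 PFU/mL). Topical 0.7% w/w O/W emulsion or ACV cream (50 mg/g) starts 4 h post-infection, 5 times daily for 10 days. Lesions are scored daily.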

Human alphaherpesvirus 1 [2] = experiment: Antiviral activity against ACV-resistant Herpes simplex virus 1 AR-29 infected in male Balb/c mouse assessed as reduction in ulcerated lesion at 50 mg/g applied topically as cream formulation 5 times a day at 3 hrs interval for 10 days measured on day 5 post infection; procedure, shortened: as §1
Human alphaherpesvirus 1 [3] = experiment: Antiviral activity against ACV-sensitive Herpes simplex virus 1 KOS infected in male Balb/c mouse assessed as reduction in ulcerated lesion at 50 mg/g applied topically as cream formulation 5 times a day at 3 hrs interval for 10 days measured on day 2 post infection; details: strain KOS
Procedure, shortened: (§2)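 Balb/c mice (5 weeks, 22–27 g; six per group, sexes tested separately) had the right mid-flank depilated under i.p. anaesthesia and needle-scarified 24 h later. They were inoculated with 70 μL HSV-1 KOS (10^5 PFU/mL). From 4 h post-infection, O/W emulsion with 0.7% w/w mangiferin or ACV cream (50 mg/g) was applied topically 5 times daily for 10 days. Lesions were scored daily.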

Human alphaherpesvirus 1 [4] = experiment: Antiviral activity against ACV-resistant Herpes simplex virus 1 AR-29 infected in female Balb/c mouse assessed as reduction in zosteriform lesion at 50 mg/g applied topically as cream formulation 5 times a day at 3 hrs interval for 10 days measured on day 7 post infection; procedure, shortened: as §1
Human alphaherpesvirus 1 [5] = experiment: Antiviral activity against ACV-sensitive Herpes simplex virus 1 KOS infected in male Balb/c mouse assessed as reduction in ulcerated lesion at 50 mg/g applied topically as cream formulation 5 times a day at 3 hrs interval for 10 days measured on day 7 post infection; details: strain KOS; procedure, shortened: as §2
Human alphaherpesvirus 1 [6] = experiment: Antiviral activity against ACV-resistant Herpes simplex virus 1 AR-29 infected in female Balb/c mouse assessed as reduction in skin lesion at 50 mg/g applied topically as cream formulation 5 times a day at 3 hrs interval for 10 days; procedure, shortened: as §1
Human alphaherpesvirus 1 [7] = experiment: Antiviral activity against ACV-sensitive Herpes simplex virus 1 KOS infected in female Balb/c mouse assessed as reduction in ulcerated lesion at 50 mg/g applied topically as cream formulation 5 times a day at 3 hrs interval for 10 days measured on day 3 to day 5 post infection; details: strain KOS; procedure, shortened: as §2

## Nc1nc2c(ncn2COCCO)c(=O)[nH]1
Human alphaherpesvirus 1 [1]
  Activity: inactive
Human alphaherpesvirus 1 [2]
  Activity: inactive
Human alphaherpesvirus 1 [3]
  Activity: inactive
Human alphaherpesvirus 1 [4]
  Activity: Active
Human alphaherpesvirus 1 [5]
  Activity: Active
Human alphaherpesvirus 1 [6]
  Activity: inactive
Human alphaherpesvirus 1 [7]
  Activity: inactive
